Screening data as filed in PubChem.
This is a sample that favours compounds with a hit; in the whole collection about 4.2% have one here.
ANO1 block = TMEM16A chloride channel inhibitors, primary screen, cell-based, HTS. Anoctamin-1 (Mus musculus), Q8BHY3. HEK293 TMEM16A/YFP iodide influx fluorescence, ionomycin. normalized B-score (activity score, 25-100; higher = stronger inhibition) at 10 µM. 1.2% of 310,000 active;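 active = ratio plate-corrected score three or more library SD toward inhibition, starting fluorescence score within five deviations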;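 also: score derived from kinetic fluorescence span divided by baseline fluorescence per well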
Target sequence (Q8BHY3 whole entry, looked up): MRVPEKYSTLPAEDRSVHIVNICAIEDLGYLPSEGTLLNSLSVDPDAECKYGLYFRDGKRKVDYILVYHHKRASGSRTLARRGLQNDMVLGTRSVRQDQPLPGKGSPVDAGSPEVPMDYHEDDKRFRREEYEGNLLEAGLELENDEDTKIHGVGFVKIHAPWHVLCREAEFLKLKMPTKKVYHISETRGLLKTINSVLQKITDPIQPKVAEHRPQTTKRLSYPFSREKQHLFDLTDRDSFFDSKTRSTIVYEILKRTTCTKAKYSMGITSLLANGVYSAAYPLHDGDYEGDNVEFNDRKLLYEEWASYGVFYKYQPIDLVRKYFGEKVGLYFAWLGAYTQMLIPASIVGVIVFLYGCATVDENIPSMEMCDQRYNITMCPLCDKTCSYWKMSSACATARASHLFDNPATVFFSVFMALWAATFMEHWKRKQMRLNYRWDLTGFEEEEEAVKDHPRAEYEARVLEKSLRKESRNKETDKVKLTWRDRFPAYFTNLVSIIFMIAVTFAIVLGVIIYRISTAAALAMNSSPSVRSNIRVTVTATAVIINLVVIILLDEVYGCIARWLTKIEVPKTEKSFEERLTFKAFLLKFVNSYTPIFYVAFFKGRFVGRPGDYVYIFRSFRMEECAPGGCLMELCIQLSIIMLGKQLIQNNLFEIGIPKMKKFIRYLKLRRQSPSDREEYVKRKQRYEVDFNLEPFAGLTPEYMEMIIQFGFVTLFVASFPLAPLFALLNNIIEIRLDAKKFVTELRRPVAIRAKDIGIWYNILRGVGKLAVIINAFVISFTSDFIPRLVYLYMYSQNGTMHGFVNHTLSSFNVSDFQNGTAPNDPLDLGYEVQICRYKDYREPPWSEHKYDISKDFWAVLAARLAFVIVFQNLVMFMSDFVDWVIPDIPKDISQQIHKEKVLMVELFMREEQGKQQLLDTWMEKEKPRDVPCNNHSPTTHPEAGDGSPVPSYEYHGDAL
UPR XBP1 act = activators of adaptive XBP1 UPR arm, primary screen, cell-based, CHO-XBP1 luciferase reporter, luminescence, uHTS | IRE1-XBP1 UPR activation; percent of tunicamycin response, DMSO as zero | activation, % at 20 µM | 0.33% of 330,000 active | AID 463104, 2010;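 active = versus positive control, 20 µM dose yields 30% or more activation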;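 also: 100% = tunicamycin at 10 µg/mL and 0% = DMSO only wells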
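Material: CHO-XBP1 cells stably carrying IRE1-XBP1-driven luciferase reporter | Medium: F12 with 10% serum | Compound dosing: 20 µM single concentration, DMSO 1% | Incubation: Overnight seeding at 37 °C, 6 h compound treatment at 37 °C | Detection: Steady-Glo luminescence read | Read-out basis: % activation of reporter signal versus tunicamycin and DMSO controls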
UPR CHOP act = activators of apoptotic CHOP UPR arm, primary screen, cell-based, CHO-CHOP luciferase reporter, luminescence, uHTS; UPR activation; percent of tunicamycin response over DMSO baseline; AID 449763, 2010; activation, % at 10 µM; 0.34% of 330,000 active;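 active = at 10 µM dose, activation of 40% or more, normalized to positive control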;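 also: 100% = tunicamycin at 10 µg/mL and 0% = DMSO alone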
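assay system = CHO CHOP reporter cells | amount = 500 CHO-CHOP cells per well | buffer or medium = F12 with 10% FBS | incubation = 16-18 h cell attachment, then 6 h compound exposure, 37 °C | detection = luminescence read with Steady-Glo | read-out = percent activation relative to tunicamycin control | controls = tunicamycin high control, DMSO low control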
Lipid droplet = inhibitors of hepatocyte lipid droplet formation, primary screen, imaging, high-throughput imaging, BODIPY stain; inhibition, % at 6.5 µM; AML12 mouse hepatocytes, oleate lipid droplets; 0.4% of 240,000 active;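 active = lipid droplet intensity inhibited by at least 50%, with more than 500 cells counted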
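Assay system: AML12 mouse liver cells | Compound dosing: One dose, 6.5 µM compound | Read-out basis: Droplet intensity reduction, % inhibition | Measured by: Fluorescence imaging, 20x objective, two fields per well | Schedule: Overnight treatment with compound plus oleate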
CHOP inhibitor = inhibitors of CHOP promoter induction, primary screen, cell-based, unfolded protein response, luciferase reporter | CHO-K1 CHOP-promoter luciferase, tunicamycin-induced, 15-18 h | 3.8% of 220,000 active | inhibition, % at 10 µM;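 active = compounds that reduced the stress-induced luciferase reporter signal by more than about 70% of percent inhibition, limit read from the data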;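 also: 0% = tunicamycin plus vehicle and 100% = wells without tunicamycin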
ANO1 activ = TMEM16A chloride channel activators or potentiators, primary screen, cell-based, HTS. Anoctamin-1 (Mus musculus), Q8BHY3. HEK293 TMEM16A/YFP-H148Q/I152L, iodide quench fluorescence; hits give low values. B-score at 10 µM. 0.3% of 340,000 active. AID 623877, 2012;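 active = fluorescence-ratio B-score plate-corrected deviation score at least 3 library SD below zero, with starting fluorescence score within 5 deviations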;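 also: channel opened by trigger with iodide after compound preincubation; score built on the fluorescence ratio of max minus min over baseline; more negative score means more quench and so TMEM16A activation or potentiation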
Lipid drop inh = hepatocyte lipid droplet accumulation inhibitors, confirmation, imaging, AML12 mouse hepatocytes, single concentration, high-content; shares compounds with Lipid droplet; BODIPY lipid droplet imaging; droplets induced with 100 µM oleic acid; inhibition, % at 5.2 µM; 65% of 870 active; AID 463183, 2010;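 active = inhibition of lipid droplet metric at least 50%, with more than 300 cells in each of four replicates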;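 also: plate controls were DMSO with oleic acid for no effect and 5 µM Triacsin-C for full effect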
AML12 tox img = AML12 hepatocyte cytotoxicity, counter-screen for hepatic lipid droplet formation project, imaging, DAPI nuclear morphology imaging; AML12 mouse hepatocytes; hits give high values; cells fed 100 µM oleate overnight; z-score at 5 µM; 3% of 870 active; shares compounds with Lipid droplet; in the data active = z-score above about 6.3;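 also: compound exposure lasted overnight at 37 °C before fixation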
AML12 tox conf = AML12 hepatocyte cytotoxicity, confirmation, cytotoxicity control for hepatic lipid droplet formation project, cell-based, single concentration. shares compounds with Lipid droplet. AML12 mouse hepatocyte viability, ATP luminescence; cells loaded with 100 µM oleic acid. cytotoxicity, % at 50 µM. 530 tested, under 10 active. AID 463219, 2010;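 active = cytotoxicity above 50% in each of four replicates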;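 also: compound exposure lasted overnight at 37 °C before the ATP read; 0% = DMSO-treated cells and 100% = wells with no cells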
* = called active by the depositor; i = inactive; / = no result given.

SMILES | ANO1 block | UPR XBP1 act | UPR CHOP act | Lipid droplet | CHOP inhibitor | ANO1 activ | Lipid drop inh | AML12 tox img | others
O=C(/C=C/c1ccco1)Nc1cccc(S(=O)(=O)N2CCOCC2)c1 | i | -2 | 2 | 13 | 2 | i | / | /
CC(C)(C)OC(=O)N/N=C/c1cccn1-c1ccc([N+](=O)[O-])cc1 | i | 0 | 0 | 1 | -8 | i | / | /
CCc1ccc(NC(=O)C(C)Sc2nnc(CN3CCCC3)o2)cc1 (stereo not given) | / | -1 | 0 | / | / | i | / | /
COCc1ccc(C(=O)NC2CCCc3c2cnn3-c2ccc(C)c(C)c2)o1 (stereo not given) | i | -9 | 1 | 61* | / | i | 100* | 0.58 | AML12 tox conf=13
C=CCOc1ccc(-c2nc3c(c(=O)[nH]c(=O)n3Cc3ccccc3)n2CCCOC)cc1 | i | 0 | 1 | 56* | / | i | 65* | 0.3 | AML12 tox conf=11
N/C(=N/O)c1nc(N2CCCC2)nc(N(c2ccccc2)c2ccccc2)n1 | i | 1 | 3 | 65* | 45 | i | 107* | -0.9 | AML12 tox conf=8
COc1ccc(NC(=O)Cn2nnc(C(=O)NCc3ccc(C)cc3)c2N)cc1OC | i | -2 | 0 | 1 | / | i | / | /
CCCOc1cccc(C(=O)NCCNC(=O)c2ccc(C)nc2)c1 | i | -3 | 0 | 51* | / | i | 83* | -0.15 | AML12 tox conf=4
O=C(NC1CCCc2c1cnn2-c1ccccc1F)c1ccccn1 (stereo not given) | i | -5 | 0 | 71* | / | i | 88* | 1.5 | AML12 tox conf=7
Cc1cc(N(CCO)CCO)ccc1C(c1ccc(N(CCO)CCO)cc1C)c1ccccc1Cl | i | -1 | 1 | -1 | 28 | i | / | /
c1cc[n+](CCC[n+]2ccccc2)cc1 | i | -3 | 0 | 56* | / | i | 35 | -0.4
COc1ccc(C(=O)Nc2ccccc2)cc1NC(=O)c1ccc([N+](=O)[O-])cc1 | i | -2 | -1 | / | / | -7.2* | / | /
O=C(CSCc1c(F)cccc1Cl)NNC(=S)NC1CCCCC1 | i | -2 | 1 | -1 | / | i | / | /
Cc1[nH]n(-c2ccccc2)c(=O)c1N=Nc1ccc(C(=O)O)cc1 | i | 20 | 3 | 51* | / | i | 31 | -0.38
Cc1nc(SCC(=O)NCCc2ccc(Cl)cc2)nc(C)c1C | i | -1 | 2 | / | -3 | i | / | /
CC1(CCc2ccccc2)NC(=O)N(CC(=O)Nc2ccc(S(N)(=O)=O)cc2)C1=O (stereo not given) | i | -4 | 2 | 1 | 11 | i | / | /
CC(C)N(C)Cc1nnnn1CC(=O)N(C)Cc1ccc(F)cc1 | i | -3 | 2 | 12 | / | i | / | /
CCCOc1ccc(/C=N/Nc2ccccc2[N+](=O)[O-])c(O)c1 | i | -6 | -7 | 56* | 41 | i | 60 | -0.73
CC(=O)c1c(C)nn(CC(O)Cn2c3c(c4cc(C)ccc42)CCCC3=O)c1C (stereo not given) | i | -3 | 3 | / | 25 | i | / | /
CC(=O)Nc1ccc(-c2ccc(NC(C)=O)cc2)cc1 | i | 1 | 0 | 8 | -29 | i | / | /
